Tests used:
Rattus norvegicus [1] = experiment: Toxicity in Albino rat assessed as gastric-ulcerogenic effect at 30 uM/kg, po twice daily for 3 days; format: organism-based; settings: in vivo, 72 h, 30 µM/kg per day
In short: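 Male albino rats (100–120 g), six per group, fasted 12 h with water ad libitum. Compounds given orally in two equal doses at 0 and 12 h for three successive days, 30 µM/kg per day; controls received 1% gum acacia orally. Rats killed with diethyl ether 6 h after the last dose and stomachs removed. Lesion severity scored on an arbitrary scale as ulcer index; % ulceration = ulcer-bearing animals/total × 100.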

Rattus norvegicus [2] = experiment: Antiinflammatory activity against carrageenan-induced paw edema in sc dosed Albino rat assessed as inhibition of paw edema volume measured 4 hrs after carrageenan challenge; format: functional
In short: (§1)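 Rats randomized into groups of six. Edema induced by subplantar injection of 50 µL 2% carrageenan in 0.9% saline. Compounds in DMSO given sc at 5, 10, 15, 20 and 25 µmol/kg, 1 h before carrageenan; controls got DMSO. Paw volume read by water plethysmometer immediately and 4 h after carrageenan. Protection = (Vc − Vd)/Vc × 100. ED50 taken from dose-response curves at 4 h. Means ± SEM.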

Rattus norvegicus [3] = experiment: Antiinflammatory activity in sc dosed Albino rat assessed as protection against carrageenan-induced paw edema measured 4 hrs after carrageenan challenge; format: functional; in short: as §1
Rattus norvegicus [4] = experiment: Antiinflammatory activity in sc dosed Albino rat assessed as protection against carrageenan-induced paw edema measured 4 hrs after carrageenan challenge relative to indomethacin; format: functional

Row | Structure (SMILES) | Activity (Rattus norvegicus [1]) [%] | ED50 (Rattus norvegicus [2]) [µmol/kg] | Activity (Rattus norvegicus [3]) [%] | Activity (Rattus norvegicus [4])
1 | CN1N=C(/C=C/c2ccc3c(c2)OCO3)CCC1=O | 10 | 34.3 | – | –
2 | O=C1CCC(/C=C/c2ccc3c(c2)OCCO3)=NN1 | 0 | 27 | – | –
3 | O=C1CCC(/C=C/c2ccc(-c3ccccc3)cc2)=NN1c1ccccc1 | 10 | 38.6 | – | –
4 | O=C1CCC(CCc2ccc3c(c2)OCCO3)=NN1 | 0 | 17 | 61.22 | 82.28
5 | O=C1CCC(/C=C/c2ccc(-c3ccccc3)cc2)=NN1 | 10 | 24.6 | – | –
6 | O=C1CCC(/C=C/c2ccc(Oc3ccccc3)cc2)=NN1 | 0 | 28.8 | – | –
7 | CN1N=C(/C=C/c2ccc(-c3ccccc3)cc2)CCC1=O | 20 | 32.4 | – | –
8 | CN1N=C(CCc2ccc(-c3ccccc3)cc2)CCC1=O | 0 | 22.3 | – | –
9 | O=C1CCC(CCc2ccc(-c3ccccc3)cc2)=NN1 | 10 | 18.7 | 58.16 | 78.17
10 | Cc1ccc(-c2cc(C(F)(F)F)nn2-c2ccc(S(N)(=O)=O)cc2)cc1 [CELECOXIB] | 0 | 16.7 | 77.5 | 104.23
11 | COc1ccc2c(c1)c(CC(=O)O)c(C)n2C(=O)c1ccc(Cl)cc1 [INDOMETHACIN] | 100 | 9.7 | 74.4 | –
